Experimental findings from paper PMC9020136 (Science (New York, N.Y.), 2022) are described below.

Bounds are passed on as bounds.

For one assay, the system named is Bacilus subtilis. The assay can be described thus: MIC, broth-microdilution method. It counts as cell-based.
A further assay has as its system bacterial membranes. The assay can be described thus: Membrane permeabilization, influx of viability stain SYTOX Green. It counts as cell-based, B. subtilis. The following applies: concentration twice the MIC value. An outline of the steps:
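Live B. subtilis cells imaged over time by confocal microscopy after exposure to a lethal level of test compound. SYTOX Green was used as a viability stain, with its entry into cells read as membrane permeabilization.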

For orientation: MIC means the lowest concentration found to suppress growth. The low end stands for greater potency, the high end for weaker potency. For (−)-Himastatin [(−)-himastatin (1)], the MIC with Bacilus subtilis was found to be 1 mg/L. For the same substance, the “time to permeabilization of bacterial membranes” value in the assay with bacterial membranes was at most 30 min.
